In the library only some 3% were active in any assay of this set; here they are far more common.
T cruzi repl – blocks replication of Trypanosoma cruzi; T. cruzi beta-gal in NIH3T3, luminescence, 90 h; inhibition, % (test concentration not listed); hit rate 1.4% among 300,000; AID 1885;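 active = mean inhibition across valid replicates above about 55%, limit read from the data; inconclusive = mean below that limit but half or more replicates reach it; inactive = mean below it, under half of replicates reach it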;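 also: signal also drops with host cell toxicity which is not excluded here; 0% = plate median of DMSO wells and 100% = zero luminescence signal; higher percent means less beta-gal luminescence so fewer parasites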
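System: Mouse NIH/3T3 fibroblasts infected with β-gal-expressing T. cruzi Tulahuen C4 | Quantity: NIH/3T3 cells, 5,000 per well | Reagent: 5000 reporter trypomastigotes per well | Dosing: Compound pinned at 50 nL/well, DMSO | Schedule: 3 h host attachment, then at least 90 h co-culture | Detection: GalScreen luminescence, 60 min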
N-glyco inh – blocks N-linked glycosylation in D54 reporter cells | D54 ERlucT glycosylation luciferase reporter, 24 h; percent of 100 nM tunicamycin response | reporter increase, % at 12.5 µM | hit rate 0.23% among 360,000;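 active = mean luciferase reporter signal, scaled so untreated is 0 and the glycosylation-blocking control 100, at or above a set limit in every replicate; inconclusive = mean reaches the limit but not every replicate does; inactive = mean below the limit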;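 also: luciferase carries N-glycosylation sites so blocking glycosylation raises the light; 0% = median of neutral control wells and 100% = median of 100 nM tunicamycin wells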
CaV13 ICDI inh – Primary screen for inhibitors of IQ motif and Ca2+-dependent inactivation inhibitor domain binding in CACNA1D, Förster resonance energy transfer in living cells, …; HEK cells, CFP/YFP FRET ICDI-IQ, plate reader, 10 min; percent FRET-ratio fall versus neutral wells; inhibition, % at 12.3 µM; hit rate 0.098% among 340,000;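 active = mean replicate inhibition of at least 30% and at least 1% of replicates passing that level; inconclusive = only one of the two criteria is met; inactive = neither criterion is met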;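 also: 0% = median of the neutral control wells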
HSF-1 act – increases HSF-1 driven luciferase reporter signal; NIH3T3-HGL HSF-1 luciferase reporter, MG132, 8 h; 100% = twice DMSO control signal; activation, % at 9 µM; hit rate 1.7% among 300,000;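 active = mean replicate activation of at least 50% with a set share of replicates each reaching 50%; inconclusive = only one of those two conditions met; inactive = mean below 50% and too few replicates reaching it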;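 also: 0% = median of the neutral control wells and 100% = twice that signal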
PvdQ acylase – blocks Pseudomonas aeruginosa PvdQ acylase activity; purified PvdQ acylase, fluorescence plate reader; inhibition, % at 10 µM; hit rate 0.063% among 340,000; AID 488965; in the data active = inhibition above about 30%, passing the limit was not always enough; inconclusive = no clear call, values can overlap the other calls;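 also: 0% = vehicle neutral wells and 100% = reference inhibitor wells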
PfHsp90 yeast 2 – inhibits growth of yeast expressing Plasmodium falciparum Hsp90; S. cerevisiae expressing PfHsp90, BacTiter-Glo ATP, 48 h; yeast lacking PDR1 and PDR3 efflux regulators; inhibition, % at 9.4 µM; AID 504621; hit rate 0.32% among 310,000;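 active = every replicate shows inhibition above about 80%, whatever the replicate mean, limit read from the data; inconclusive = mean inhibition reaches the set limit but some replicate falls short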;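 also: 0% = DMSO neutral controls and 100% = 20 µM radicicol positive controls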
Starred values were filed as active, the others as inactive; ? = inconclusive; / = no result given.

SMILES | T cruzi repl | N-glyco inh | CaV13 ICDI inh | HSF-1 act | PvdQ acylase | PfHsp90 yeast 2
CCCCOc1ccc(C(=O)N2CCCCCC2)cc1 | 4 | 0 | / | 4 | 9 | 16
Cn1c(CCN2CCCCC2)nc2cc(NS(=O)(=O)c3ccc(Cl)cc3)ccc21 | 6 | -7 | -5 | 62* | -5 | /
COc1cccc(-c2nnc(-c3ccc(C)o3)o2)c1 | -25 | -13 | -4 | 63* | -16 | 10
Cc1noc(C)c1S(=O)(=O)N(C)C[C@@H]1OCc2cnnn2CCCC(=O)N([C@@H](C)CO)C[C@H]1C | / | 2 | -7 | / | / | /
CC(=O)Nc1ccc(C(=O)N2CCCC(c3cc(C(=O)NCc4ccccc4)no3)C2)cc1 (stereo not given) | / | 0 | -5 | / | / | /
CS(=O)(=O)n1c2ccccc2c(=O)n1-c1ccccc1CCl | / | -3 | -5 | / | / | /
CCn1c2ccccc2c2cc(NC(=O)c3cc(OC)cc(OC)c3)ccc21 | 39 | 9 | -16 | -31 | -8 | 10
Cc1ccc(SCC(=O)N/N=C/c2ccco2)cc1 | -12 | -1 | -18 | 59* | 3 | 1
C/C=C(\C)CN1CCC(n2nccc2NC(=O)c2ccc(OC)cc2)CC1 | 66* | -1 | -6 | -11 | -12 | -8
Cc1noc(C)c1CSc1nc2ccccc2s1 | -3 | 2 | -3 | 2 | -2 | 15
CCOc1cc(/C=N/NC(=O)Cn2nc([N+](=O)[O-])cc2C)cc(Br)c1OCc1ccccc1C | 57* | -3 | -6 | 71* | 3 | 15
CCCCCC[n+]1ccccc1/C=C/c1ccc(N(C)C)cc1 | / | ? | -50 | / | / | /
CCOC(=O)c1cnn(-c2ccc(C(F)(F)F)cn2)c1N | -6 | 1 | -5 | 61* | -7 | -30
O=C(NC(=O)c1ccccc1O)c1ccc(C(F)(F)F)cc1 | -11 | -3 | -19 | 91* | / | /
Nc1c(C(=O)c2ccccc2)sc2nsc(SCCN3CCOCC3)c12 | 14 | 20 | -93 | 60* | / | /
CCN1/C(=C/c2ccc3cc(C)cc(C)c3[n+]2CC)Sc2cc(C)ccc21 | / | 11 | -6 | / | -11 | 102*
CCOc1ccc(S(=O)(=O)Nc2cc(SCC(=O)O)c(O)c3ccccc23)cc1 | 18 | 9 | 0 | -7 | 10 | 7
Cn1cc(C=O)c(-c2ccc3c(c2)OCCCO3)n1 | -5 | 2 | -5 | 89* | 2 | -4
CC1CCc2sc(C(=O)NC3CCN(Cc4ccccc4)CC3)cc2C1 (stereo not given) | / | -4 | -6 | / | -11 | 1
CCOC(=O)C1C(=O)OC(C)(C)C1C(C)C(=O)c1ccc(C)cc1C (stereo not given) | -6 | -1 | -4 | 56* | 5 | -23
O=C(NCc1ccccc1)[C@H]1CCCN1C(=O)[C@H]1CCCN1C(=O)N1CCCCC1 | / | / | -5 | / | / | /
NC(=O)N=Nc1c2[nH]c3ccccc3nc-2c2ccccc12 | 12 | 94* | -4 | 5 | 0 | 68
CCN(CC)P(=O)(Nc1ccc(C)cc1Br)c1ccc(N(C)C)cc1NC(=O)c1ccco1 (stereo not given) | 64* | -2 | -6 | 28 | -6 | 21
Cc1ccc(-c2cc(NC=O)c3ncc(-c4cnn(C)c4)n3c2)cc1 | / | 11 | -25 | / | / | /
COC(=O)Cc1nnn2c1[C@H](C)[C@@H](OC)c1ccccc1-2 | / | / | -4 | / | / | /
SMILES | T cruzi repl | N-glyco inh | CaV13 ICDI inh | HSF-1 act | PvdQ acylase | PfHsp90 yeast 2
O=C(NC(NC(=S)Nc1cccc(C(=O)O)c1)C(Cl)(Cl)Cl)OCc1ccccc1 (stereo not given) | -17 | 2 | -5 | / | 0 | 23
COC(=O)C1=C(C)N(Cc2ccc(C(F)(F)F)cc2)C(=NCc2cc(OC)c(OC)c(OC)c2)NC1c1cccc(Cl)c1 (stereo not given) | / | / | -10 | / | / | /
CCN(CC)S(=O)(=O)c1ccc(N2CCN(c3cccc(OC)c3)CC2)c([N+](=O)[O-])c1 | 65* | -2 | -5 | 33 | 16 | -7
Cn1nc([N+](=O)[O-])nc1Oc1ccccc1F | 74* | 2 | -2 | 1 | 8 | 3
CCCCCC(=O)N1C[C@H](n2cc(C3CC3)nn2)[C@@H](O)C[C@@H]1c1ccc(Cl)cc1 | / | 1 | -6 | / | / | /
CCOc1cc(/C=C\[N+](=O)[O-])ccc1OCC(=O)Nc1ccccc1C | 37 | 0 | / | -63 | 12 | 110*
O=C1/C(=C/c2ccco2)CCC1C1CCCC1 (stereo not given) | -9 | -2 | -2 | 61* | -5 | -13
Cc1ccc(-c2cc(C(=O)N/N=C/C(Br)=C/c3ccccc3)n[nH]2)o1 | -15 | 14 | 10 | 121* | 5 | -48
CSc1nc2ccc(Cl)cc2[nH]1 | -7 | -4 | -4 | 0 | -10 | /
CCOC(=O)CN1CCCc2nc(C)c(C)cc21 | / | / | -9 | / | / | /
O=[N+]([O-])c1nccn1CC(O)CCN1CCOCC1 (stereo not given) | / | / | -11 | / | / | /
CC1N(C)c2cc(NC(=O)c3cccs3)c(P(=O)(Nc3ccc([N+](=O)[O-])cc3)N3CCOCC3)cc2C1(C)C (stereo not given) | 64* | -12 | 7 | -9 | 7 | 3
O=C(N/N=C(\c1ccccc1)c1ccccn1)c1cccc([N+](=O)[O-])c1 | 58* | -14 | / | / | -6 | -6
CCCCCCCCCCC(C(=O)O)C1(C(=O)O)CCC(=O)O1 (stereo not given) | / | 0 | / | / | / | /
CCC(OCC(O)CN1CCN(CCN2C(=O)c3cccc4cccc(c34)C2=O)CC1)c1ccccc1 (stereo not given) | 1 | 14 | -5 | 27 | 1 | 12
Cc1onc(-c2ccccc2)c1-c1csc(N/N=C/c2ccccc2Cl)n1 | / | 1 | -4 | / | -11 | -8
CCCCNC(=O)COC(=O)c1c2c(nc3ccccc13)/C(=C/c1cccs1)CC2 | / | 1 | -13 | / | -9 | -6
O=C(NC1CCCCC1)c1cc(-c2ccc(F)cc2)on1 | -9 | 0 | -2 | 54* | 9 | 4
O=S1(=O)N[C@H](Cc2ccccc2)COc2cc(F)ccc21 | / | / | -3 | / | / | /
COc1cc(C(=O)Nc2ccc3c(c2)N(C(=O)CCN(C)C)c2ccccc2CC3)cc(OC)c1OC | 79* | 8 | 3 | 12 | -22 | 7
COc1cccc(C(=O)NCC[N+](C)(C)C)c1 | / | / | -6 | / | / | /
Cc1cc(N2CCN(C)CC2)ccc1NC(=O)c1cccc(S(=O)(=O)N2CCc3ccccc3C2)c1 | 75* | 3 | -4 | 5 | -16 | 22
CCOc1ccc(OCC(O)CNC2CCN(Cc3ccccc3)CC2)cc1 (stereo not given) | 57* | -3 | -6 | 4 | 2 | 4
S=C(Nc1ccc2nsnc2c1)N1CCCC1 | 16 | 1 | -6 | 75* | -9 | -22
NC(=O)c1ncn([C@@H]2O[C@H](C(=O)Nc3ccc(C(=O)N4CCCCC4)cc3)[C@@H](O)[C@H]2O)n1 | / | / | -5 | / | / | /

Screening results: PubChem BioAssay, Broad Institute
